# In ChEMBL document CHEMBL4130635, “2,4-Diaminoquinazolines as Dual Toll-like Receptor (TLR) 7/8 Modulators for the Treatment of Hepatitis B Virus” (J Med Chem, 2018):
# Calls of active or inactive are those of the source. No cut-off for these calls is given here.
# What was measured:
# [1] = system: TK6; test: Genotoxicity in human TK6 cells by in vitro micronuleus test; format: toxicity, cell-based
# Procedure, shortened: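 In vitro micronucleus test in TK-6 cells.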
# [2] = Stability in rat hepatocytes assessed compound turnover at 1 uM after 60 mins; format: ADME, cell-based, Hepatocyte; details: read-out: Drug metabolism
# [3] = Hepatic extraction ratio in Sprague-Dawley rat hepatocytes; format: ADME, cell-based, Hepatocyte; details: in vivo, in the assay text read “in Sprague-Dawley rat” for “in Sprague-Dawley rat hepatocytes”, read-out: ERH
# Procedure, shortened: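 Male Sprague-Dawley rats given 10 mg/kg po as a solution; compound measured in portal vein and systemic circulation to derive the hepatic extraction ratio.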
# [4] = Cmax in C57BL/6J mouse liver at 10 mg/kg, po by LC-MS analysis; format: ADME, organism-based; parameters: dose 10 mg/kg, route oral
# Procedure, shortened: (§1)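 Healthy C57BL/6 mice, groups of 15, given a single oral dose (0.3, 1, 3, 10 or 30 mg/kg) in 20% HP-β-CD. Blood drawn at 0.5 h. Three mice per group sacrificed at 0.5, 1, 2, 4 or 7 h, and compound in plasma and liver measured by LC−MS. Values rounded to whole numbers.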
# [5] = Cmax in C57BL/6J mouse plasma at 30 mg/kg, po by LC-MS analysis; format: ADME, organism-based; parameters: dose 30 mg/kg, route oral; procedure, shortened: as §1
# [6] = AUC (0 to last) in C57BL/6J mouse liver at 1 mg/kg, po by LC-MS analysis; format: ADME, organism-based; details: in vivo
# Procedure, shortened: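 Healthy C57BL/6 mice were dosed once by mouth at 0.3, 1, 3, 10 or 30 mg/kg in 20% HP-β-CD, in groups of 15 per dose. Three mice per group were sacrificed at 0.5, 1, 2, 4 or 7 h, and plasma and liver compound levels were measured by LC–MS. Values were rounded to whole numbers.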
# [7] = system: Liver; test: Induction of IFNalpha levels in C57BL/6J mouse liver at 3 mg/kg, po by ELISA (reference value: 30 pg/g); format: functional
# [8] = system: Plasma; test: Upregulation of IP-10 mRNA expression levels in C57BL/6J mouse plasma at 3 mg/kg, po by RT-qPCR analysis (reference value: 1); format: functional
# [9] = system: Liver; test: Effect on cytokine profile in C57BL/6J mouse liver assessed as IL-12p70 levels at 10 mg/kg, po by multiplex assay (reference value: 5 pg/g); format: functional
# Procedure, shortened: (§2)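 Single oral gavage in 20% HP-β-CD to healthy C57BL/6 mice, groups of 15 at 0.3, 1, 3, 10 or 30 mg/kg. Three mice per group sacrificed at 0.5, 1, 2, 4 or 7 h. Plasma and liver cytokines by multiplex, maximum level reported, rounded to nearest multiple of 5.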
# [10] = system: Plasma; test: Effect on cytokine profile in C57BL/6J mouse plasma assessed as IFNgamma levels at 0.3 mg/kg, po by multiplex assay; format: functional, organism-based; procedure, shortened: as §2
# [11] = system: Plasma; test: Effect on cytokine profile in C57BL/6J mouse plasma assessed as IFNgamma levels at 1 mg/kg, po by multiplex assay; format: functional, organism-based; procedure, shortened: as §2
# [12] = system: Liver; test: Effect on cytokine profile in C57BL/6J mouse liver assessed as IFNgamma levels at 0.3 mg/kg, po by multiplex assay; format: functional, organism-based; procedure, shortened: as §2
# [13] = system: Liver; test: Proinflammatory activity in C57BL/6J mouse liver assessed as IL-1beta levels at 1 mg/kg, po by multiplex assay; format: functional
# [14] = system: Plasma; test: Proinflammatory activity in C57BL/6J mouse plasma assessed as IL-6 levels at 1 mg/kg, po by multiplex assay (reference value: 505 pg/ml); format: functional
# [15] = system: Plasma; test: Proinflammatory activity in C57BL/6J mouse plasma assessed as IL-6 levels at 30 mg/kg, po by multiplex assay (reference value: 505 pg/ml); format: functional
# [16] = system: Liver; test: Anti-inflammatory activity in C57BL/6J mouse liver assessed as IL-10 levels at 10 mg/kg, po by multiplex assay (reference value: 2 pg/g); format: functional; procedure, shortened: as §2
# [17] = system: Cynomolgus monkey; test: Plasma concentration in cynomolgus monkey at 9 mg/kg, po by LC-MS analysis; format: ADME, organism-based, Macaca fascicularis; details: in vivo
# [18] = system: Cynomolgus monkey; test: Plasma concentration in cynomolgus monkey at 30 mg/kg, po by LC-MS analysis; format: ADME, organism-based, Macaca fascicularis; details: in vivo
# [19] = system: Cynomolgus monkey; test: Effect on cytokine profile in cynomolgus monkey plasma assessed as IL-15 levels at 30 mg/kg, po after 24 hrs by Luminex assay (reference value: 20 pg/ml); format: functional, Macaca fascicularis
# Procedure, shortened: (§3)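 Healthy cynomolgus monkeys given single oral doses of 1, 3, 9 and 30 mg/kg, with a 2-week wash-out planned between doses. Systemic cytokine levels in plasma were sampled at 0.5, 1, 2, 4, 9 and 24 h postdose.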
# [20] = system: Cynomolgus monkey; test: Proinflammatory activity in cynomolgus monkey plasma assessed as IL-6 levels at 30 mg/kg, po after 24 hrs by Luminex assay (reference value: 80 pg/ml); format: functional, Macaca fascicularis
# [21] = system: Cynomolgus monkey; test: Proinflammatory activity in cynomolgus monkey plasma assessed as IL-8 levels at 9 mg/kg, po after 24 hrs by Luminex assay (reference value: 430 pg/ml); format: functional, Macaca fascicularis
# [22] = system: Cynomolgus monkey; test: Activation of monocytes in cynomolgus monkey plasma assessed as upregulation of IL1Ra levels at 3 mg/kg, po after 24 hrs by Luminex assay (reference value: 320 pg/ml); format: functional, Macaca fascicularis
# [23] = system: Cynomolgus monkey; test: Activation of monocytes in cynomolgus monkey plasma assessed as upregulation of MCP1 levels at 30 mg/kg, po after 24 hrs by Luminex assay (reference value: 385 pg/ml); format: functional, Macaca fascicularis
# [24] = system: Cynomolgus monkey; test: Activation of monocytes in cynomolgus monkey plasma assessed as upregulation of MIP1 levels at 30 mg/kg, po after 24 hrs by Luminex assay (reference value: 37 pg/ml); format: functional, Macaca fascicularis
# [25] = system: Cynomolgus monkey; test: Induction of G-CSF in cynomolgus monkey plasma at 1 mg/kg, po after 24 hrs by Luminex assay (reference value: 85 pg/ml); format: functional, organism-based; details: Macaca fascicularis; procedure, shortened: as §3
# [26] = system: Cynomolgus monkey; test: Anti-inflammatory activity in cynomolgus monkey plasma assessed as IL-10 levels at 3 mg/kg, po after 24 hrs by Luminex assay (reference value: 195 pg/ml); format: functional, Macaca fascicularis
# [27] = system: Cynomolgus monkey; test: Induction of ISG response in cynomolgus monkey plasma assessed as upregulation of Isg15 mRNA expression at 3 mg/kg, po after 24 hrs by Fluidigm RT-qPCR analysis (reference value: 1); format: functional, Macaca fascicularis
# Procedure, shortened: (§4)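 Cynomolgus monkeys, single oral doses of 1, 3, 9 and 30 mg/kg with a planned 2-week wash-out between doses. Systemic ISG (ISG15, Mx1, OAS1) mRNA was measured by Fluidigm RT-qPCR at 1, 2, 4, 8 and 24 h postdose.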
# [28] = system: Cynomolgus monkey; test: Induction of ISG response in cynomolgus monkey plasma assessed as upregulation of Mx1 mRNA expression at 1 mg/kg, po after 24 hrs by Fluidigm RT-qPCR analysis (reference value: 1); format: functional, Macaca fascicularis; procedure, shortened: as §4
# [29] = Absolute bioavailability in cynomolgus monkey at 1 to 30 mg/kg; format: ADME, organism-based, Macaca fascicularis; details: in vivo
# [30] = biological target: TLR7 and TLR8 (Homo sapiens) (UniProt Q9NYK1+Q9NR97); test: Agonist activity at TLR7/8 in human PBMCs co-cultured with primary human hepatocytes infected with HBV genotype C for 12 days assessed as increase in MIP-1alpha levels up to 5 uM measured after 42 days
# [31] = system: Cynomolgus monkey; test: Toxicity in cynomolgus monkey assessed as clinical observation changes up to 30 mg/kg, po; format: organism-based, Macaca fascicularis; details: in vivo
# TLR7 and TLR8 (Homo sapiens), sequence (Q9NR97 whole entry, looked up): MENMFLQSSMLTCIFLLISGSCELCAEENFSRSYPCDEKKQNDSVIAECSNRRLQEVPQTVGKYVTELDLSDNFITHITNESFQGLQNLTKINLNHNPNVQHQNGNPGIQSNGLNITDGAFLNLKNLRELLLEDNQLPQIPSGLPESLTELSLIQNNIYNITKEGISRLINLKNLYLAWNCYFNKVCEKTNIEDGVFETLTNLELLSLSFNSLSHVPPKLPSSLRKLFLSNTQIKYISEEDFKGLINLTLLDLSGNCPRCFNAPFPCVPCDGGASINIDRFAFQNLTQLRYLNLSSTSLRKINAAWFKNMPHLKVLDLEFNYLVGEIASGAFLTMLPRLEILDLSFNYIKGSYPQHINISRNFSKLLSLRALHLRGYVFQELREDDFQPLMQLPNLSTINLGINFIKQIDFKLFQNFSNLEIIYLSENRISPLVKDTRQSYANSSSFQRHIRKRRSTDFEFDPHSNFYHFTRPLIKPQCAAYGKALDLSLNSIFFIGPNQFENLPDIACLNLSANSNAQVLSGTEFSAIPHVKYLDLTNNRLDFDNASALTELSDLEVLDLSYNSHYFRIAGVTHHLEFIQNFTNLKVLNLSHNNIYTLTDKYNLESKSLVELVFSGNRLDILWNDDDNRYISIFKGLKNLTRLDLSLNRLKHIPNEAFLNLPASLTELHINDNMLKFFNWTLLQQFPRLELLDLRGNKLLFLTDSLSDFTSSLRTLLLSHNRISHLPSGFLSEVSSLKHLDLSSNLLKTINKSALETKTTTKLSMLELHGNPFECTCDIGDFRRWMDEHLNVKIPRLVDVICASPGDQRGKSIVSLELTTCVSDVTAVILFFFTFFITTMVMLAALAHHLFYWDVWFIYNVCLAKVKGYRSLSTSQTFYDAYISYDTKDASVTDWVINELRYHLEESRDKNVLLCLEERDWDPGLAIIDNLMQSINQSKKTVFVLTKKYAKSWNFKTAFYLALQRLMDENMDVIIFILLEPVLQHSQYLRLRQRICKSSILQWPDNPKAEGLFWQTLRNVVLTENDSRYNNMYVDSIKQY
# TLR7 and TLR8 (Homo sapiens), sequence (Q9NYK1 whole entry, looked up): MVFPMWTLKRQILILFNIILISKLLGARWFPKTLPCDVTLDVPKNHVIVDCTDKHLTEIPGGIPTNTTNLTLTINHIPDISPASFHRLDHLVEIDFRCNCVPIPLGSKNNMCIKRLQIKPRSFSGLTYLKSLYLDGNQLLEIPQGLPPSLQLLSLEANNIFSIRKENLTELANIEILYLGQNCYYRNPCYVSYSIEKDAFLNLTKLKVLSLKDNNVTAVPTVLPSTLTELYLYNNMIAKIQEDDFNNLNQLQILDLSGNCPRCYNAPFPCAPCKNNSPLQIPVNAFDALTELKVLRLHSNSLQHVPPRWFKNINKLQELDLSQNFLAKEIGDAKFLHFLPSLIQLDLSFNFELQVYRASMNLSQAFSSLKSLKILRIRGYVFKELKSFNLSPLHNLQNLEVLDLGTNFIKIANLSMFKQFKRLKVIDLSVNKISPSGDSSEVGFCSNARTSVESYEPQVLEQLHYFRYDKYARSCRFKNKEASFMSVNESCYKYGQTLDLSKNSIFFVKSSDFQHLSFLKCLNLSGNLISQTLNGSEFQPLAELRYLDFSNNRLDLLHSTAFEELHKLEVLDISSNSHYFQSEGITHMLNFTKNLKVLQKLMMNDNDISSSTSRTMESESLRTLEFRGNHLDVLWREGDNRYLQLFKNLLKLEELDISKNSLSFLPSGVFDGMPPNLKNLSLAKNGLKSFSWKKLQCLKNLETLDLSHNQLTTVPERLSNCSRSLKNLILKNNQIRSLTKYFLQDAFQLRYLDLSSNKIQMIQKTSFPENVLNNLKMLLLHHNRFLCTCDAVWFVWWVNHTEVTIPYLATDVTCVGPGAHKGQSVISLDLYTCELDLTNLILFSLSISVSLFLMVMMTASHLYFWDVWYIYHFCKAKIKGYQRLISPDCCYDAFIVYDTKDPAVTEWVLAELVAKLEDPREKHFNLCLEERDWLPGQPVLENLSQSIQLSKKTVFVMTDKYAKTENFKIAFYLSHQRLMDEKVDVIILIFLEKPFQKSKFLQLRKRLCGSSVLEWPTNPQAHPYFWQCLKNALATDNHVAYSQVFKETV
structure (smiles),measurement,setting,value
CCC[C@@H](CCO)Nc1nc(N)nc2c(F)cccc12,Activity,[1],Non-Toxic
same,"metabolised at 1 h, 1 µM",[2],96%
same,hepatic extraction ratio,[3],0.74
same,Cmax,[4],1420 ng/g
same,Cmax,[5],813 ng/mL
same,AUClast,[6],148 ng·h/g
same,Activity,[7],765 pg/g
same,fold change (FC),[8],2485
same,Activity,[9],790 pg/g
same,Activity,[10],Below limit of detection
same,Activity,[11],Below limit of detection
same,Activity,[12],Below limit of detection
same,Activity,[13],16445 pg/g
same,Activity,[14],1150 pg/mL
same,Activity,[15],>10000 pg/mL
same,Activity,[16],2265 pg/g
same,Cp,[17],200 ng/mL
same,Cp,[18],160 ng/mL
same,Activity,[19],85 pg/mL
same,Activity,[20],5285 pg/mL
same,Activity,[21],1640 pg/mL
same,Activity,[22],2020 pg/mL
same,Activity,[23],>10000 pg/mL
same,Activity,[24],560 pg/mL
same,Activity,[25],Below limit of detection
same,Activity,[26],1615 pg/mL
same,fold change (FC),[27],145
same,fold change (FC),[28],40
same,bioavailability,[29],< 11%
same,Activity,[30],Active
same,Activity,[31],Non-Toxic
